Measurements taken from PubChem BioAssay.
The source made the active and inactive calls.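 Rule for the calls, unless noted: active = viability at or below 10% of carrier control in both of two separate runs; inconclusive = viability at or below 10% in only one of the two runs; inactive = the rest.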

Columns and labels:
[1] = reducers of endogenous Her2 protein level, primary screen, SKBR3 breast tumor cells, AlphaScreen, ATP viability (AID 461;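 active = Her2 level under about 52% in both replicate screens, with viability over 70% of control, limit read from the data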;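 for Her2 level: lower value means less Her2 protein in the cells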;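 for viability: percent of carrier control wells set as 100% viability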); details: 18-24 h, measured here: SKBR3 viability, ATP luminescence, at 10 µM
[2] = biological target: Receptor tyrosine-protein kinase erbB-2 (Homo sapiens) (UniProt P04626); assay: as above; details: 18-24 h, at 10 µM, stronger effect = lower value
[3] = SK-BR-3 cell growth inhibitors, pilot screen, 24 h, human (AID 572); details: SK-BR-3 viability, CellTiter-Glo luminescence, at 10 µM, stronger effect = lower value;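 note: compound exposure lasted between 18 and 24 h rather than exactly 24 h; 100% = carrier-treated control wells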
[4] = HUVEC growth inhibition – cell-based, human, primary screen (AID 575;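 active = viability at or below 30% in both replicate assays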;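 note: 100% = median of untreated cell wells with 0.1% DMSO on each plate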); details: HUVEC proliferation, CellTiter-Glo luminescence, 72 h; at 10 µM; stronger effect = lower value
Procedure, shortened: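 Timing: 72 h treatment at 37 °C; material: HUVEC primary cells; technique: CellTiter-Glo luminescence measuring cellular ATP; controls: vehicle and MePR control wells; measure: percent of median DMSO-control luminescence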

[5] = growth inhibitors of H69AR lung tumor, primary screen, human, duplicate replicates (AID 580;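 active = viability at or under a set limit in both replicates, limit being median viability minus 3 SD, cut at about 48% in these data, passing the limit was not always enough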;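 note: 100% = mean luminescence of untreated wells and 0% = no signal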); details: H69AR lung tumor cells viability, ATP luminescence, 72 h; at 10 µM; stronger effect = lower value
[6] = reversal of MRP1-mediated doxorubicin resistance, pilot screen, H69AR cells, doxorubicin co-treatment (AID 601;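 active = viability loss from added drug above about 55%, and viability with drug at most 40%, in both replicates, limit read from the data, passing the limit was not always enough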); details: CellTiter-Glo, 72 h, at 10 µM; for differential viability (reversal): stronger effect = higher value
[7] = 384-well plate pilot, post-Golgi transport modulator project, inhibition of yeast transport mutant growth (AID 636; in the data active = inhibition above about 31%); details: absorbance 615 nm, about 18 h, stronger effect = higher value
[8] = growth suppression of yeast trafficking mutant, preliminary HTS, modulators of trafficking downstream of Golgi apparatus project, 1536-format plate, OD 615 nm (AID 637; in the data active = inhibition above about 30%); details: yeast transport mutant growth, absorbance 615 nm, 18 h; stronger effect = higher value
[9] = H69AR cells + 2 uM doxorubicin, measured here: viability with 2 uM doxorubicin, stronger effect = lower value
[10] = H69AR cells, compound alone cytotoxicity

Receptor tyrosine-protein kinase erbB-2 (Homo sapiens), sequence (P04626 whole entry, looked up): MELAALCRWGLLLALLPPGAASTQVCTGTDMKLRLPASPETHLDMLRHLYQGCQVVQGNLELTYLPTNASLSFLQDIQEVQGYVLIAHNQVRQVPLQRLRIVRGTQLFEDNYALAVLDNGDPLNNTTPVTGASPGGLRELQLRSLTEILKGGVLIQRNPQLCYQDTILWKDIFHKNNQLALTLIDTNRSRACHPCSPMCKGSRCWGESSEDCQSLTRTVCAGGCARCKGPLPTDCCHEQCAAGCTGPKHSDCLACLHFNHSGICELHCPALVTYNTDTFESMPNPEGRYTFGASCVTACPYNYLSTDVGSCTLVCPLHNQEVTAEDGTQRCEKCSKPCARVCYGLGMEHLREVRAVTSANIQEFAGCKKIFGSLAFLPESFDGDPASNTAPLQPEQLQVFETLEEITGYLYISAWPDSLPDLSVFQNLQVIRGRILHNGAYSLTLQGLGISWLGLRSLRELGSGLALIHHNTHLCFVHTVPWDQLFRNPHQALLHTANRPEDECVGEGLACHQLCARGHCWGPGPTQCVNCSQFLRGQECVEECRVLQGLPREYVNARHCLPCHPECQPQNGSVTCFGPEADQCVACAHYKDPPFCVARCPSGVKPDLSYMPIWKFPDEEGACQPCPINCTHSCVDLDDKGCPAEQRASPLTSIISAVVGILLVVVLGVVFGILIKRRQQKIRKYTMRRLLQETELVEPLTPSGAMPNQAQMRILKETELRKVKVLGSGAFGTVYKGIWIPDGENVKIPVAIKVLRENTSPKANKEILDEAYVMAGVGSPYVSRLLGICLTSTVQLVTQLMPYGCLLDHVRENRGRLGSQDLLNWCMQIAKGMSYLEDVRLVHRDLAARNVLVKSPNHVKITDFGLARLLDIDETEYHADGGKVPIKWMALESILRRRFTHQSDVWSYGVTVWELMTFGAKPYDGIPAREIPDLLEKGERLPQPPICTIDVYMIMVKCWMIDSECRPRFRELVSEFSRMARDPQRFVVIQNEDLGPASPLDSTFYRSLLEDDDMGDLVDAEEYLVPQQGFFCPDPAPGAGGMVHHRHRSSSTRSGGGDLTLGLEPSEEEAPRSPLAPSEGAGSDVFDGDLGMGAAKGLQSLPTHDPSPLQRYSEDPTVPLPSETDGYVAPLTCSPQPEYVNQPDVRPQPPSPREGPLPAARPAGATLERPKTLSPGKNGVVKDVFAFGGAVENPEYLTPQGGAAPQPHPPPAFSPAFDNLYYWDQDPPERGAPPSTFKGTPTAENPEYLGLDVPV

SMILES | viability [1] | Her2 level [2] | viability [3] | viability [4] | viability [5] | differential viability (reversal) ([6]; H69AR cells + 2 uM doxorubicin) | viability [6, 9] | viability [6, 10] | inhibition [7] | inhibition [8]
O=C1N(CCCCN2C(=O)C3(OCCO3)c3ccccc32)c2ccccc2C12OCCO2 | 100% | 84.5% (inactive) | 100% (inactive) | 73.2% (inactive) | 84.9% (inactive) | 11.1% (inactive) | 73.7% | 84.9% | -0.39% (inactive) | 11.5% (inactive)
COc1ccc(C(=O)Nc2cccc(-c3nc4ncccc4o3)c2C)cc1OC | 99% | 122% (inactive) | 99% (inactive) | 81.8% (inactive) | 92.8% (inactive) | 1.52% (inactive) | 91.2% | 92.8% | 3.42% (inactive) | -3.97% (inactive)
CCOc1ccccc1NC(=O)C1CCCN(C(=O)NCc2ccccc2)C1 (stereo not given) | 102% | 89.5% (inactive) | 102% (inactive) | 96.8% (inactive) | 100% (inactive) | 3.45% (inactive) | 96.6% | 100% | -2.13% (inactive) | 4.26% (inactive)
CCc1ccc(NS(=O)(=O)c2cccs2)cc1 | 97.5% | 102% (inactive) | 97.5% (inactive) | 101% (inactive) | 96% (inactive) | 2% (inactive) | 94% | 96% | -2.24% (inactive) | 1.48% (inactive)
O=C(c1ccccc1)c1ccc(N2CCOCC2)c(NC(=O)c2ccco2)c1 | 82.5% | 78.5% (inactive) | 82.5% (inactive) | 81.1% (inactive) | 87.3% (inactive) | 15.7% (inactive) | 71.6% | 87.3% | -3.16% (inactive) | 2.86% (inactive)
Cc1nc2ccc(S(=O)(=O)NCC(=O)O)cc2s1 | 102% | 100% (inactive) | 102% (inactive) | 110% (inactive) | 107% (inactive) | 5.9% (inactive) | 101% | 107% | -1.84% (inactive) | -6.19% (inactive)
CC1=C(n2nnc3ccccc32)C(c2ccccc2)C(C#N)=C(N)O1 (stereo not given) | 72% | 73% (inactive) | 72% (inactive) | 82.8% (inactive) | 83.8% (inactive) | 1.96% (inactive) | 81.9% | 83.8% | -3.9% (inactive) | -4.1% (inactive)
Cc1ccc(C)c(S(=O)(=O)NCc2ccc(C(=O)N3CCN(C)CC3)cc2)c1 | 99.5% | 85.5% (inactive) | 99.5% (inactive) | 89.7% (inactive) | 91.7% (inactive) | 5.15% (inactive) | 86.5% | 91.7% | -5.68% (inactive) | -3% (inactive)
CC(C)(C)Nc1nc(OCC(F)(F)F)nc(OCC(F)(F)F)n1 | 108% | 89% (inactive) | 108% (inactive) | 98.8% (inactive) | 89.1% (inactive) | -0.98% (inactive) | 90.1% | 89.1% | -5.26% (inactive) | -10.6% (inactive)
Cc1cc(O)c(C2(C(F)(F)F)NCCNC2=O)cc1C (stereo not given) | 100% | 96% (inactive) | 100% (inactive) | 99.5% (inactive) | 98.8% (inactive) | 7.08% (inactive) | 91.7% | 98.8% | -4.61% (inactive) | -0.32% (inactive)
O=S1(=O)CCC(NS(=O)(=O)/C=C/c2ccccc2)C1 (stereo not given) | 110% | 104% (inactive) | 110% (inactive) | 93.4% (inactive) | 99.2% (inactive) | 9.1% (inactive) | 90.1% | 99.2% | -6.22% (inactive) | -3.11% (inactive)
CS(=O)(=O)NCc1ccc(C(=O)NCc2ccccc2)cc1 | 101% | 97% (inactive) | 101% (inactive) | 83.5% (inactive) | 113% (inactive) | 18.6% (inactive) | 94.4% | 113% | -4.47% (inactive) | 4% (inactive)
O=C(Nc1ccc(Cl)cc1C(=O)Nc1ccncc1)c1ccco1 | 121% | 48.5% (active) | 121% (inactive) | 70.1% (inactive) | 41.3% (active) | -19.2% (inactive) | 60.5% | 41.3% | -1.84% (inactive) | -1.59% (inactive)
CCCOC(=O)c1[nH]c2c(c1C)C(=O)CC(c1ccc(OC)c(OC)c1)C2 (stereo not given) | 99% | 151% (inactive) | 99% (inactive) | 84.7% (inactive) | 96% (inactive) | 0.765% (inactive) | 95.3% | 96% | 2.63% (inactive) | -11.2% (inactive)
